Screening data from PubChem.
In the library only some 3.5% were active in any assay of this set; here they are far more common.
MITF act = MITF TRPM1 promoter activation in melanoma cells; SK-MEL-5 TRPM1-promoter luciferase, 24 h; % of positive control, neutral wells = 0; activation, % at 12.5 µM; 300,000 compounds, 0.75% hits; AID 588334;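 active = mean activation of at least 80% with every replicate also reaching 80%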;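 note: 0% = neutral control wells and 100% = parthenolide positive control wells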
Env fusion inh = HIV envelope-mediated fusion inhibition | HeLa-JRFL Env/CEM21 cell fusion, luciferase | inhibition, % at 12.3 µM | 360,000 compounds, 1.1% hits | AID 651610;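 active = mean replicate inhibition score of at least 50 and every replicate individually at or above 50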;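 note: 0% = plate neutral controls and 100% = maraviroc near 300 nM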
Wnt bcat act = activators of Wnt/beta-catenin signaling. Wnt/beta-catenin reporter cell assay, activator, plate reader. activation, % at 9.35 µM. 300,000 compounds, 1.2% hits. AID 743398; in the data active = activation above about 30%, passing the limit was not always enough;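 note: 0% = neutral control wells and 100% = positive control wells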
ERAP1 inh = blocks human ERAP1 aminopeptidase activity | 340,000 compounds, 0.15% hits | recombinant ERAP1, Leu-AMC fluorescence, 60 min | inhibition, % at 10.7 µM | Q9NZ08;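 active = mean replicate inhibition of at least 30%, or all replicates individually reaching that 30% level; inactive = mean below 30% and not every replicate reaching it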;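 note: 0% = neutral control wells and 100% = L-leucinethiol positive control wells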
Target sequence (Q9NZ08 whole entry, looked up): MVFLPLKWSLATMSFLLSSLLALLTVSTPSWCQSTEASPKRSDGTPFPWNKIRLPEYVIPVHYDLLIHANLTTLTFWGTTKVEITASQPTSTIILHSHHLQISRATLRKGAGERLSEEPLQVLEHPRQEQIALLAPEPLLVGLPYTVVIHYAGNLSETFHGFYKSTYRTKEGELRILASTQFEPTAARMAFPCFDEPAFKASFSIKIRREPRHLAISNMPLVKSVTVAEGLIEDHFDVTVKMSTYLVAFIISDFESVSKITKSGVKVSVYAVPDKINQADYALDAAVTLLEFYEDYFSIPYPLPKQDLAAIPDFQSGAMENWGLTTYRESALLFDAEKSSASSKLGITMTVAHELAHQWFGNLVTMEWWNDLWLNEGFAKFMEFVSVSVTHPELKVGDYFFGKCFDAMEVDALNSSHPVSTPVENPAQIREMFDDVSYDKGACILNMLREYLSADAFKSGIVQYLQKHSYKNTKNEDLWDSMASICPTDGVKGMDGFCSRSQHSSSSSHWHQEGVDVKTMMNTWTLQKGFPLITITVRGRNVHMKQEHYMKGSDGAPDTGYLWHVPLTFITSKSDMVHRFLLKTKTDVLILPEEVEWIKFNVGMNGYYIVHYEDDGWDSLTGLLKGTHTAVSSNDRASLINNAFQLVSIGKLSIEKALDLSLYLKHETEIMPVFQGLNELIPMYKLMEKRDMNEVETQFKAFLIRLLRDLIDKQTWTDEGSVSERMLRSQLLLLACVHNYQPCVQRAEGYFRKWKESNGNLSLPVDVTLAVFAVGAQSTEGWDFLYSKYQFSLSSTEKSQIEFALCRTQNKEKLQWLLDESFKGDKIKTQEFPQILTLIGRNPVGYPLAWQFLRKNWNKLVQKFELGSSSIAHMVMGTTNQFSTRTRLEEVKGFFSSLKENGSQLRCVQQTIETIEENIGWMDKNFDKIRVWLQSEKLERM
Cneo AK release = causes C. neoformans cell lysis; adenylate kinase release luminescence, 4 h; normalised: neutral wells 0, clomiphene wells 100; 360,000 compounds, 0.2% hits; lysis activity, % at 15 µM;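 active = mean lysis activity across replicates of at least 80%, whatever share of replicates individually reach that level; inactive = mean lysis activity below 80%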
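Material: C. neoformans cells; Schedule: 4 h static compound exposure, 37 °C, read 1 h post-reagent; Measured by: adenylate kinase release luminescence; Read-out: signal increase indicating cell lysis; Controls: Clomiphene as positive lysis control.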
esBAF inh = blocks esBAF chromatin remodeling in mouse ES cells; Bmi1-luciferase knock-in reporter, 24 h; 100% = twice the neutral-well signal; reporter increase, % at 12.5 µM; 350,000 compounds, 2% hits; AID 602393; in the data active = activation above about 40%;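 note: 0% = median of the plate's neutral control wells and 100% = double that signal; a rise in the Bmi1 reporter signal indicates esBAF inhibition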
* hit, by the source's call; i = inactive; ? = inconclusive; . = no result shown; [ ] = dose if it differs, or a comment.

SMILES	MITF act	Env fusion inh	Wnt bcat act	ERAP1 inh	Cneo AK release	esBAF inh
COc1ccc(NC(=O)Nc2ccc3c(c2)C(=O)N([C@@H](C)CO)C[C@@H](C)[C@H](CN(C)Cc2ccccc2)OCCCC[C@@H](C)O3)cc1	.	-3.5[16.7 µM]	.	0.4	-0.4	1.6
c1cncc(-c2nc(-c3cccs3)cs2)c1	22.1	.	0.4	.	-1.6	22.5
CN1C(=O)c2cc(NC(=O)NCc3ccccc3)ccc2OC[C@@H]2O[C@H](CC(=O)NCC3CCCCC3)CC[C@H]21	.	.	.	2.0	-1.5	-4.6
Cc1ccccc1-n1c(C)nnc1SCc1nc2ccccc2s1	25.9	.	20.4	2.5	-0.3	69.4*
C[C@H](CO)N1C[C@H](C)[C@H](CN(C)Cc2ccncc2)Oc2ccc(NC(=O)Cn3cnnn3)cc2CC1=O	.	.	.	-4.0	-0.4	5.6
CCN(CC(=O)Nc1ccccc1C(F)(F)F)C(=O)Cn1c(=O)cnc2ccccc21	-0.6	-5.3	2.4	32.0*	-2.7	4.7
CCOC(=O)C1CCCN(C(=O)c2ccc3c(=O)n(CCOC)c(=S)[nH]c3c2)C1 (stereo unspecified)	-15.8	65.6*	.	.	-2.6	7.6
CCc1ccc(Nc2ncnc3nc[nH]c23)cc1	96.4*	-71.9	46.8*	-0.2	-20.1	8.3
CCC(=O)N1CC2(C1)CN(S(C)(=O)=O)[C@@H](CO)c1c2c2ccc(OC)cc2n1C	.	.	.	0.9	.	.
COc1ccc(S(=O)(=O)N(C)C[C@@H]2Oc3ncc(C#CCN(C)C)cc3C(=O)N([C@H](C)CO)C[C@@H]2C)cc1	.	9.5[16.7 µM]	.	-2.0	1.3	-3.3
COc1ccc(NC(=O)c2sccc2C)c([N+](=O)[O-])c1	51.4	i	-2.1	.	-1.3	54.6*
O=C(NC(=S)NC1CCCC1)c1ccccc1	54.6	-36.6	25.0	1.8	22.7	56.5*
CN(C)CC(=O)Nc1ccc2c(c1)[C@@H]1C[C@H](CC(=O)NC3CCCC3)O[C@H](CO)[C@@H]1O2	.	22.3[16.7 µM]	.	0.3	3.3	1.8
O=C(Nc1sc2c(c1C(=O)NCc1ccco1)CCCC2)c1ccc2c(c1)OCO2	99.7*	-104.3	18.0	.	-2.3	46.1*
CNC[C@H]1Oc2ccc(N(C)C)cc2CC(=O)N([C@H](C)CO)C[C@@H]1C	.	0.8[16.7 µM]	.	-2.1	-11.1	-2.3
Cn1c(Cc2cccc3ccccc23)nnc1SCC(=O)N1CCN(c2ccccc2)CC1	.	62.8*	.	1.2	2.4	2.7
Cc1c(/C=C/C(=O)c2ccccc2O)cnn1C	?	-40.5	-1.9	0.0	-3.4	51.5*
COC(=O)c1sccc1NC(=O)Nc1ccc(C)cc1C	12.7	-6.0	1.1	-0.2	-8.1	8.2
COc1ccc(NC(=O)N(C)C[C@@H]2Oc3ccc(NC(=O)NC4CCCCC4)cc3C(=O)N([C@H](C)CO)C[C@H]2C)cc1	.	13.9[16.7 µM]	.	2.9	0.6	0.6
Cc1ccc(S(=O)(=O)N2CCCCC2)cc1NC(=O)CCNC(=O)c1ccc([N+](=O)[O-])cc1	-6.0	58.7*	-3.4	2.3	0.4	-5.2
CCS(=O)(=O)N1Cc2ccccc2CC1C(=O)Nc1nc(C)cs1 (stereo unspecified)	19.6	-37.3	4.8	1.5	.	.
Cc1ccc2cc(NC(=O)CC(CC(=O)O)c3ccccc3)ccc2n1 (stereo unspecified)	0.3	-6.3	-0.4	-1.6	1.5	-7.4
Nc1c2c(nc3ccccc13)CCCC2	9.1	i	-2.9	-4.0	-1.1	-3.9
CC(C)OP(=O)(c1ccc(N(C)C)cc1)C(Nc1ccccc1)c1ccccc1 (stereo unspecified)	-8.1	84.9*	0.6	-1.6	.	-6.5
Cc1ccc(Cc2c(-c3ccc(F)cc3)nc3cc(C)ccn23)cc1	.	1.7	16.4	-1.0	6.7	44.2*
SMILES	MITF act	Env fusion inh	Wnt bcat act	ERAP1 inh	Cneo AK release	esBAF inh
C[C@@H]1CN([C@@H](C)CO)C(=O)c2cc(NC(=O)c3ccncc3)ccc2O[C@@H]1CN(C)C	.	.	.	-2.3	-1.1	-0.8
CCC1CCC(NC(=O)Nc2cccc(OC)c2)CC1 (stereo unspecified)	?	-98.5	57.2*	.	0.0	82.6*
O=C(Nc1ccc(F)cc1)c1ccccc1NC(=O)C1CC=CCC1C(=O)O (stereo unspecified)	3.1	-19.3	5.9	-6.5	4.7	6.9
Cc1csc2nc(CSc3nncn3-c3ccccc3)c(Br)n12	5.1	.	.	.	-1.6	7.9
C[C@H]1CN([C@@H](C)CO)C(=O)c2ccccc2-c2ccccc2CO[C@@H]1CN(C)Cc1cccnc1	.	42.5[16.7 µM]	.	1.9	0.5	5.4
O=C1c2sc3nc4ccccc4n3c2C(=O)N1c1ccccc1Cl	3.6	.	3.5	.	.	11.5
O=C(c1cc(-c2ccc3c(c2)OCO3)on1)N1CCN(c2ccccc2)CC1	60.1	-97.8	.	.	-12.7	31.3
CCCC(=O)Nc1ccc2c(c1)C(=O)N(C)C[C@@H](OC)[C@H](C)CN(C(=O)c1ccncc1)[C@@H](C)CO2	.	-0.6[16.7 µM]	.	-4.4	-10.6	-3.5
Cc1ccc2cc(NC(=O)c3ccccc3)ccc2n1	48.8	-82.6	40.2*	-2.6	-4.2	2.5
CC(C)(C)c1ccc(S(=O)(=O)CCc2ccccn2)cc1	56.5	.	20.5	.	-1.8	70.5*
Cc1nc(CN(C)c2ncnc3ccc(-c4ccc5c(c4)OCO5)cc23)cs1	.	-20.0	-2.6	1.0	-2.1	43.2*
CCCNC(=O)C[C@@H]1CC[C@@H]2[C@H](COC[C@H](O)CN2C(=O)Nc2c(C)noc2C)O1	.	.	.	-2.3	-1.8	-9.5
COCC#Cc1cnc2c(c1)C(=O)N([C@@H](C)CO)C[C@@H](C)[C@H](CN(C)C(=O)C1CC1)O2	.	-16.2[16.7 µM]	.	-1.5	18.2	.
COc1ccc(NC(=O)C2=Cc3cccc(OC)c3OC2)cc1	51.7	-51.4	44.3*	-0.7	.	.
CC(=O)Oc1ccc(-c2csc(Nc3ccccn3)n2)cc1	.	-146.4	61.3*	-3.2	-7.5	32.8
CCN(Cc1ccc(OC)c(F)c1)C(C)C(=O)Nc1ccc(S(=O)(=O)N2CCCC2)cc1 (stereo unspecified)	-7.3	57.1*	-5.2	-4.6	.	-2.2
COc1ccc(/C=N/NC(=O)c2cccc(Br)c2)cc1CSc1ccccn1	2.2	.	.	.	.	.
O=C(NCC(=O)N(c1ccccc1)C(C(=O)NC1CCCCC1)c1cccnc1)c1cccs1 (stereo unspecified)	-12.7	55.8*	-4.2	-1.4	1.3	-1.7
COc1cccc(NC=C2C(=O)OC3(CCCCC3)OC2=O)c1	.	-37.2	1.1	.	1.5	-4.7
CCCNC(=O)N1CC2(CN(C(=O)C3CCCC3)C2)c2c([nH]c3cc(OC)ccc23)[C@@H]1CO	.	.	.	1.5	.	.
Cc1ccccc1N(C(=O)Cc1cccs1)C(C(=O)NCC1CCCO1)c1cccnc1 (stereo unspecified)	-5.1	.	.	.	0.0	-0.5
Cn1ccc(NC(=O)c2ccc(Cl)cc2Cl)n1	?	.	34.9*	-0.3	-3.9	30.4
